# Measurements as given in publication PMC10356740 (Journal of sleep research, 2023).
# Where two headings read alike, the source gives them in different places.
# What was measured:
# [1] = format: in vivo; conditions: mouse, 10 mg/kg
# Outline: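 Dosing was 10 mg/kg, s.c. or i.p. by compound, with sparse sampling of plasma and brain. Total drug measured by LC-MS/MS was multiplied by fraction unbound to give free concentrations. Fraction unbound came from 5 μM compound incubated in mouse plasma or brain homogenate by rapid equilibrium dialysis. Parameters were derived by noncompartmental analysis, with terminal half-life by best fit.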
# [2] = system: narcoleptic male orexin/tTA; TetO-DTA mice; assay: EEG spectral power analysis; format: in vivo, mouse
# Outline: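 Male orexin/tTA;TetO-DTA mice (n = 7) with subcutaneous EEG/EMG telemeters received vehicle or 1, 3 or 10 mg/kg (s.c. or i.p. by compound, 10 mL/kg) 15 min before light offset at ZT12. Design was repeated measures in balanced order, ≥3 d apart. Normalized EEG spectra were taken in 0.122 Hz bins and bands: delta 0.5–4, theta 4–9, alpha 9–12, beta 12–30, low gamma 30–60, high gamma 60–100 Hz. Each state needed ≥3 animals. Analysis was 2-way RM ANOVA with Holm-Sidak.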
# [3] = Fraction unbound by rapid equilibrium dialysis; format: in vitro ADME; conditions: mouse
# [4] = system: narcoleptic male orexin/tTA; TetO-DTA mice; assay: EEG/EMG sleep/wake and cataplexy scoring after dosing before dark onset; format: in vivo, mouse; conditions: for Latency to REM sleep / Latency to NREM sleep: vs vehicle; for Wake bout duration, treatment effect: 6-h recording; for REM/NREM ratio: entire 6-h recording; for Wake bout duration: first post-dosing hour (ZT13); for Compensatory NREM sleep after increased wakefulness: hours after the first post-dosing hour
# Outline: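 Crossover in telemetered male DTA mice (n = 7) given 1, 3 or 10 mg/kg s.c. or i.p., or the matching vehicle, 15 min before ZT12, ≥3 d between doses. EEG/EMG were scored for 6 h as hourly and cumulative time per state and as bouts. NREM latency ran from dosing to the first 6 consecutive NREM epochs; REM latency to the first 3 REM epochs. Analysis used 1-way ANOVA or 2-way RM ANOVA (treatment × time), with Holm-Sidak vs vehicle.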
# [5] = system: narcoleptic male orexin/tTA; TetO-DTA mice; assay: Gross motor activity, running wheel activity and subcutaneous temperature; format: in vivo, mouse; conditions: for Number of running bouts: ZT13
# Outline: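 Gross motor activity came from the implanted subcutaneous telemeter, alongside home-cage running-wheel activity and bouts and subcutaneous temperature, analysed per ZT hour after dosing. Male DTA mice (n = 7), adapted ≥2 weeks to wheels, handling and dosing, received vehicle or 1, 3 or 10 mg/kg s.c. or i.p. 15 min before ZT12 in repeated-measures order. Analysis was 2-way RM ANOVA (treatment × time) with Holm-Sidak.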
# wild-type mice = conditions: subcutaneous; ref Yukitake et al., 2019; cited from earlier work
# [6] = system: healthy sleep-deprived adults; conditions: Phase 1; ref Evans et al., 2019; cited from earlier work
# [7] = system: narcoleptic OX2R knockout (KO) mice; conditions: subcutaneous; ref Yukitake et al., 2019; cited from earlier work
# [8] = system: Hcrt-deficient, Hcrt neuron-ablated and wild-type mice; conditions: peripheral administration; ref Irukayama-Tomobe et al., 2017; cited from earlier work
# [9] = system: Hcrt peptide-deficient and Hcrt neuron-ablated mice; conditions: ref Irukayama-Tomobe et al., 2017; cited from earlier work
# [10] = system: Hcrt receptor-deficient mice; conditions: ref Irukayama-Tomobe et al., 2017; cited from earlier work
# [11] = first post-dosing hour (ZT13), 3 and 10 mg/kg i.p.
# [12] = second post-dosing hour, 10 mg/kg s.c.
# [13] = first hour, all doses 1–10 mg/kg s.c.
# [14] = first post-dosing hour, all doses s.c.
# [15] = first post-dosing hour (ZT13), all doses s.c.
smiles,measurement,setting,value
"CCNC(=O)N1CCC[C@H](NS(C)(=O)=O)[C@@H]1CO[C@H]1CC[C@@H](C(C)C)CC1 [ARN-776, (2R,3S)-N-ethyl-2-{[(cis-4-isopropylcyclohexyl)oxy]methyl}−3-[(methylsulfonyl)amino]piperidine-1-carboxamide]",Cmax,"[1]; brain, ip",13 ng/g
same,Tmax,"[1]; brain, ip",10 min
same,half-life,"[1]; brain, ip",38 min
same,AUC(0-t),"[1]; plasma, ip",191 ng·h/mL
same,Cmax,"[1]; plasma, ip",326 ng/mL
same,Tmax,"[1]; plasma, ip",10 min
same,half-life,"[1]; plasma, ip",125 min
same,High gamma EEG power during Wake across the entire recording period,"[2]; 10 mg/kg i.p., p = 0.04",significantly increased high gamma
same,Waking EEG low and high gamma power,"[2]; ZT13, 3 mg/kg i.p.",significantly increased
same,NREM EEG alpha and high gamma power,"[2]; ZT14, 10 mg/kg i.p.",significant reductions
same,NREM EEG high gamma power,"[2]; ZT15, 10 mg/kg i.p.",reduction of high gamma continued into ZT15
same,"Waking EEG power in alpha, low gamma and high gamma","[2]; first post-dosing hour, 10 mg/kg i.p.",significantly increased power in all three of these bands
same,fraction unbound at 5 μM,[3]; mouse brain homogenate,0.121
same,fraction unbound at 5 μM,[3]; mouse plasma,0.176
same,Number of Wake bouts across the entire 6-h recording,[4]; 3 mg/kg (p = 0.03) and 10 mg/kg (p = 0.002) i.p.,significantly reduced the number of Wake bouts
same,Cataplexy bout duration,"[4]; 3 mg/kg i.p., p = 0.046",modest effect
same,Cumulative time in Wake,"[4]; 10 mg/kg i.p., post hoc p = 0.005",significant effects
same,Cumulative time in NREM sleep,"[4]; 10 mg/kg i.p., post hoc p = 0.028",significant effects
same,Latency to REM sleep,[4]; 10 mg/kg i.p.,delayed REM sleep
same,"NREM bout duration, post hoc test per dose",[4]; 1–10 mg/kg i.p.,did not identify any specific dose
same,"REM bout duration, post hoc test per dose",[4]; 1–10 mg/kg i.p.,did not identify any specific dose
same,REM sleep rebound after early suppression,[4]; 1–10 mg/kg i.p.,rebound did not reach statistical significance
same,Percent time in Cataplexy across the 6-h recording,"[4]; all 3 doses (1, 3, 10 mg/kg i.p.)",reduced Cataplexy across the 6-h period
same,Cumulative time in Cataplexy,[4]; all 3 doses i.p.,cumulative suppression of Cataplexy
same,"Wake bout duration, treatment effect",[4]; all doses i.p.,significant treatment effects
same,REM/NREM ratio,[4]; i.p.,unchanged
same,Number of NREM bouts,"[4]; first hour post-dosing, only middle and high doses i.p.",reduced the number of NREM bouts
same,Hourly amount of NREM sleep,"[4]; first hour, 1–10 mg/kg i.p.",dose-related changes
same,Hourly amount of REM sleep,"[4]; first hour, 1–10 mg/kg i.p.",dose-related changes
same,Hourly amount of Wake,"[4]; first hour, 1–10 mg/kg i.p.",dose-related changes
same,Number of Wake bouts,"[4]; first hour, 1–10 mg/kg i.p.",dose-related effect
same,Reduction in hourly Cataplexy levels,"[4]; first hour, 1–10 mg/kg i.p.",did not reach statistical significance
same,Wake bout duration,[4]; all doses i.p.,increased Wake bout duration
same,Compensatory NREM sleep after increased wakefulness,[4]; i.p.,no compensatory increase in NREM sleep
same,Suppression of cumulative REM sleep,[4]; lower doses i.p.,limited to the first post-dosing hour
same,Number of REM bouts,[4]; only 10 mg/kg i.p.,reduced the number of REM bouts
same,Latency to NREM sleep,[4]; only 3 and 10 mg/kg i.p. (not 1 mg/kg),delayed NREM
same,Number of Cataplexy bouts,[4]; only the two highest concentrations i.p.,effective during the first and later hours
same,Number of Wake bouts,"[4]; second hour, only 10 mg/kg i.p.",reduced the number of Wake bouts
same,Number of running bouts,[5]; 3 and 10 mg/kg i.p.,more running bouts
same,Gross motor activity,"[5]; ZT15, highest dose i.p.",reduced gross motor activity
same,Gross motor activity,[5]; [11],significantly increased motor activity
same,Running wheel activity,[5]; [11],significantly increased running wheel activity
same,Subcutaneous temperature (Tsc),[5]; [11],significantly increased Tsc
"COC(=O)N1CCC[C@H](NS(C)(=O)=O)[C@@H]1CO[C@H]1CC[C@@H](c2ccccc2)CC1 [TAK-925, Methyl (2R,3S)-3-[(methylsulfonyl)amino]-2-{[(cis-4-phenylcyclohexyl)oxy]methyl}piperidine-1-carboxylate]",Cmax,"[1]; brain, sc",20 ng/g
same,Tmax,"[1]; brain, sc",10 min
same,half-life,"[1]; brain, sc",53 min
same,AUC(0-t),"[1]; plasma, sc",335 ng·h/mL
same,Cmax,"[1]; plasma, sc",160 ng/mL
same,Tmax,"[1]; plasma, sc",10 min
same,half-life,"[1]; plasma, sc",36 min
same,High gamma EEG power during Wake across the entire recording period,"[2]; 10 mg/kg s.c., p = 0.02",significantly increased high gamma
same,Waking EEG high gamma power,"[2]; ZT13, 1 mg/kg s.c.",significantly increased high gamma power
same,"Waking EEG spectral power in alpha, low gamma and high gamma","[2]; ZT13, 3 and 10 mg/kg s.c.",significantly increased spectral power in all three bandwidths
same,NREM EEG delta power,"[2]; ZT14, 1 mg/kg s.c.",increased NREM delta
same,NREM EEG spectral power,"[2]; ZT14, 10 mg/kg s.c.",increased spectral power during ZT14 for all EEG bands except for low gamma
same,"Waking EEG high gamma power, persistence of effect",[2]; [12],continued into the second post-dosing hour
same,fraction unbound at 5 μM,[3]; mouse brain homogenate,0.077
same,fraction unbound at 5 μM,[3]; mouse plasma,0.107
same,Wakefulness,wild-type mice,wake-promoting
same,Ability to maintain wakefulness,[6],improved individuals’ ability to maintain wakefulness
same,Tolerability,[6],well-tolerated
same,Wakefulness,[7],but not in narcoleptic OX2R knockout (KO) mice
same,Duration of the reduction of Wake bouts,[4]; 10 mg/kg s.c.,up to 3 h
same,Cumulative time in Cataplexy,"[4]; 10 mg/kg s.c., p = 1.74 × 10^−4",suppression of Cataplexy
same,Latency to NREM sleep,"[4]; 1, 3 and 10 mg/kg s.c.",delayed NREM sleep onset
same,"Effects on arousal states (Wake, NREM, REM) across the 6-h recording",[4]; 1–10 mg/kg s.c.,transitory
same,"NREM bout duration, post hoc test per dose",[4]; 1–10 mg/kg s.c.,did not identify any specific dose
same,"REM bout duration, post hoc test per dose",[4]; 1–10 mg/kg s.c.,did not identify any specific dose
same,Latency to REM sleep,"[4]; all doses (1, 3, 10 mg/kg s.c.)",delayed REM sleep
same,"Wake bout duration, treatment effect",[4]; all doses s.c.,significant treatment effects
same,REM/NREM ratio,[4]; s.c.,unchanged
same,Hourly amount of Cataplexy,[4]; [13],eliminated
same,Hourly amount of NREM sleep,[4]; [13],eliminated
same,Hourly amount of REM sleep,[4]; [13],eliminated
same,Hourly amount of Wake,[4]; [13],caused continuous wakefulness
same,Wake bout duration,[4]; all doses s.c.,increased Wake bout duration
same,Number of bouts of Cataplexy,[4]; [14],reduced the number of bouts
same,Number of bouts of NREM,[4]; [14],reduced the number of bouts
same,Number of bouts of REM,[4]; [14],reduced the number of bouts
same,Number of bouts of Wake,[4]; [14],reduced the number of bouts
same,Number of Cataplexy bouts,"[4]; first two hours, all doses s.c.",reduced the number of Cataplexy bouts
same,Compensatory NREM sleep after increased wakefulness,[4]; s.c.,no compensatory increase in NREM sleep
same,Number of Wake bouts across the entire 6-h recording,"[4]; only 10 mg/kg s.c., p = 0.013",reduced the number of Wake bouts
same,Percent time in Cataplexy across the 6-h recording,[4]; only the highest dose (10 mg/kg s.c.),reduced Cataplexy across the entire 6-h recording period
same,REM sleep rebound after early suppression,"[4]; s.c., ZT16, 4 hours post-treatment",rebound that reached significance at ZT16
same,Cumulative time in REM sleep,"[4]; s.c., first two hours after dosing, followed by a later rebound",significant suppression of REM sleep
same,Increase of Wake bout duration,"[4]; second post-dosing hour (ZT14), highest dose s.c.",continued into the second post-dosing hour
same,Hourly amount of Cataplexy,[4]; [12],reduction of Cataplexy continued into the second post-dosing hour
same,Number of running bouts,[5]; all doses s.c.,more running bouts
same,Running wheel activity,"[5]; ZT17, 10 mg/kg s.c.",Reduced running wheel activity
same,Gross motor activity,"[5]; ZT17, highest dose s.c.",reduced gross motor activity
same,Running wheel activity,"[5]; ZT18, 10 mg/kg s.c.",increase at ZT18
same,Running wheel activity,"[5]; first post-dosing hour (ZT13), 1 mg/kg s.c.",significantly increased running wheel activity
same,Gross motor activity,[5]; [15],significantly increased motor activity
same,Subcutaneous temperature (Tsc),[5]; [15],significantly increased Tsc
COc1ccc(-c2cccc(C(=O)N(C)C)c2)cc1S(=O)(=O)Nc1cccc(NCCNC(=O)c2ccccc2N(C)C)c1 [YNT-185],Wakefulness,[8],promoted wakefulness
same,Sleep onset REM periods (SOREMs),[9],reduced sleep onset REM periods (SOREMs)
same,Sleep onset REM periods (SOREMs),[10],but not in Hcrt receptor-deficient mice
